Calls of active or inactive are those of the source. The calls are words filed in the database; no cut-off is given here.
Legend:
SH-SY5Y [1] = experiment: Neuroprotective activity against 6-OHDA-induced cell death in human SH-SY5Y cells assessed as decrease in cleaved caspase-3 level at 6 uM by Western blot method; type: functional, cell-based
How it was run: (§1)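 SH-SY5Y cells exposed to 6-OHDA in serum-free N-2 medium ± compound at 6 µM. Lysates in Triton/Tris/NaCl/PMSF, SDS-PAGE, PVDF blot, HRP secondary, ECL detection of cleaved caspase-3 and cytosolic cytochrome c. Actin and SOD-1 used as loading controls.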

[2] = target: Nuclear receptor subfamily 4 group A member 2 (Mus musculus) (UniProt Q06219); experiment: Activation of mouse Nurr1 transfected in human SK-N-BE(2)C cells by luciferase reporter gene assay; type: cell-based
Sequence of Nuclear receptor subfamily 4 group A member 2 (Mus musculus) (Q06219 whole entry, the tested form may be a part): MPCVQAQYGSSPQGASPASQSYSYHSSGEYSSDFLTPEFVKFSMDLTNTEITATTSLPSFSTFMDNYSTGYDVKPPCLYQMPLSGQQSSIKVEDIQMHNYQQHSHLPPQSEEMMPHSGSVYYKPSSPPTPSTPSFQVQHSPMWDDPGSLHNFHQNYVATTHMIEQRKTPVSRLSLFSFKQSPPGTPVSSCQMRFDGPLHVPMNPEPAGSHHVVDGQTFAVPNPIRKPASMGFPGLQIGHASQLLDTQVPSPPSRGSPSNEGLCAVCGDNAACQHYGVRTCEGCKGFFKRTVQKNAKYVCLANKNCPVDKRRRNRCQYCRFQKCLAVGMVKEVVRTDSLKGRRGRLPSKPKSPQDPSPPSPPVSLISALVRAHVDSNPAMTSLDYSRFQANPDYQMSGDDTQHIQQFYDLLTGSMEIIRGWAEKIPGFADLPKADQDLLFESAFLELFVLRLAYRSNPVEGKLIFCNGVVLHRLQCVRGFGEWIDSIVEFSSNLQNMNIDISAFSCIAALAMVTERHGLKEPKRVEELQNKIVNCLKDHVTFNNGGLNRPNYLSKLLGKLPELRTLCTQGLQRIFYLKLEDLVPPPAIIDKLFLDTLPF
How it was run: (§2)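 SK-N-BE(2)C neuroblastoma cells plated 1.5 × 10^5/well a day before, transfected with pTH2600LUC (2.6 kb rat TH promoter), pCMV Nurr1-myc, pZeoSV-Nurr1(LBD), p8xGAL-Luc and pRSV-β-gal control (0.5 µg DNA/well total). Test agent added 6 h post-transfection in DMEM with 1% charcoal-stripped serum, incubated overnight. Firefly luciferase read, normalized to β-galactosidase.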

[3] = target: Nuclear receptor subfamily 4 group A member 2 (Mus musculus) (UniProt Q06219); experiment: Activation of mouse Nurr1 transfected in human SK-N-BE(2)C cells at 0.3 uM by luciferase reporter gene assay relative to control; type: cell-based; how it was run: as §2
[4] = Cytotoxicity against human SK-N-BE(2)C cells up to 30 uM; type: toxicity, cell-based
SH-SY5Y [5] = experiment: Neuroprotective activity against 6-OHDA-induced cell death in human SH-SY5Y cells assessed as increase in cell viability at 6.25 uM by MTT reduction assay; type: functional, cell-based
How it was run: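 SH-SY5Y cells grown 2 days on poly-D-lysine in DMEM with 10% horse serum and 5% FBS, then switched to serum-free N-2 medium containing 6-OHDA ± compound. Viability by MTT (1 mg/mL final, 1 h), formazan solubilized 24 h in Triton/HCl/isopropanol, absorbance 570 nm. ANOVA with Tukey–Kramer, n = 4.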

[6] = Cytotoxicity against human SH-SY5Y cells assessed as decrease in cell viability at higher concentrations by MTT reduction assay; type: toxicity, cell-based
SH-SY5Y [7] = experiment: Neuroprotective activity against 6-OHDA-induced cell death in human SH-SY5Y cells assessed as decrease in release of mitochondrial cytochrome c into cytosolic fraction at 6 uM by Western blot method; type: functional, cell-based; how it was run: as §1
BV-2 [8] = experiment: Antiinflammatory activity in mouse BV2 cells assessed as downregulation of LPS-induced IL-1beta mRNA expression at 3 uM by qRT-PCR method; type: functional, cell-based
How it was run: (§3)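 BV-2 mouse microglia (DMEM, 10% heat-inactivated FBS, 2 mM glutamine) in six-well plates at 1.0 × 10^5 cells/well, given LPS with or without compound at 37 °C. RNA extracted. IL-1β and IL-6 mRNA measured by SYBR Green real-time PCR on cDNA from 50 ng DNase-treated RNA. ANOVA with Tukey–Kramer, n = 4.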

BV-2 [9] = experiment: Antiinflammatory activity in mouse BV2 cells assessed as downregulation of LPS-induced IL-6 mRNA expression at 3 uM by qRT-PCR method; type: functional, cell-based; how it was run: as §3
BV-2 [10] = experiment: Antiinflammatory activity in mouse BV2 cells assessed as downregulation of LPS-induced IL-1beta level at 3 uM by Western blot method; type: functional, cell-based
BV-2 [11] = experiment: Antiinflammatory activity in mouse BV2 cells assessed as downregulation of LPS-induced IL-6 level at 3 uM by Western blot method; type: functional, cell-based
Rattus norvegicus [12] = experiment: Neuroprotective activity in 6-OHDA-lesioned Sprague-Dawley rat model of parkinson disease assessed as decrease in d-amphetamine-induced ipsilateral rotations at 0.5 mg/kg/day, ip administered for 2 weeks measured on day 14 and 42 post 6-OHDA lesion induction relative to vehicle-treated control; type: functional, organism-based
How it was run: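 Sprague-Dawley rats (140–160 g), desipramine 25 mg/kg ip 30 min before surgery, under Zoletil anesthesia. 6-OHDA 8 µL of 2.5 µg/µL injected into left striatum. Compound in saline with 0.25% ethanol or vehicle given ip daily for 2 weeks (n = 10 vs 14). d-Amphetamine 5 mg/kg. Ipsilateral turns counted for 30 min starting 30 min after dosing, at weeks 2 and 6. Student's t-test.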

Rattus norvegicus [13] = experiment: Neuroprotective activity in 6-OHDA-lesioned Sprague-Dawley rat model of parkinson disease assessed as decrease in loss of tyrosine hydroxylase-positive immunoreactive neuronal cell levels in ipsilateral side of substantia nigra pars compacta by measuring cell levels in intact contralateral side at 0.5 mg/kg/day, ip administered for 2 weeks measured on day 43 post 6-OHDA lesion induction by immunohistochemical analysis (reference value: 24.62 +/- 3.48%); type: functional; set-up: scale not given: the % may be the effect or the level left
How it was run: (§4)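 Same unilateral striatal 6-OHDA rat model with 2-week daily ip dosing (vehicle 0.25% ethanol). Perfused with 4% PFA on day 43. 40 µm coronal sections stained by DAB for TH (SNc, AP −4.8 to −5.5) or Iba-1 (striatum, AP +1.0 to +0.6). Cells counted in three sections per animal. TH expressed as % of contralateral side. Student's t-test, n = 10–14.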

Rattus norvegicus [14] = experiment: Antiinflammatory activity in 6-OHDA-lesioned Sprague-Dawley rat model of parkinson disease assessed as decrease in Iba-1 positive cell levels in striatum at 0.5 mg/kg/day, ip administered for 2 weeks measured on day 43 post 6-OHDA lesion induction by immunohistochemical analysis relative to vehicle-treated control; type: functional, organism-based; how it was run: as §4

With `C=C(C)[C@]12C[C@@H](C)[C@@]34OC(c5ccccc5)(O[C@@H]1[C@@H]3[C@@H]1O[C@]1(CO)[C@@H](O)[C@@]1(O)[C@H]4C[C@H](C)[C@@H]1OC(=O)c1ccccc1)O2` the Activity (SH-SY5Y [1]) was “Active”, the Activity [2] was “Dose-dependent effect” and the fold change (FC) [3] was 3. For the same molecule, the Activity [4] was “Non-Toxic”, the Activity (SH-SY5Y [5]) was “Active” and the Activity [6] was “Toxic”. The Activity (SH-SY5Y [7]) was “Active”, the Activity (BV-2 [8]) was “Active” and the Activity (BV-2 [9]) was “Active”. For the same molecule, the Activity (BV-2 [10]) was “Active” and the Activity (BV-2 [11]) was “Active”.

With `C=C(C)[C@@]12OC3(/C=C/C=C/CCCCC)O[C@@H]1[C@@H]1[C@@H]4O[C@]4(CO)[C@@H](O)[C@]4(O)C(=O)C(C)=C[C@H]4[C@@]1(O3)[C@H](C)[C@H]2OC(=O)c1ccccc1` the Activity (SH-SY5Y [1]) was “Active”, the Activity [2] was “Dose-dependent effect” and the fold change (FC) [3] was 3.5. The Activity [4] was “Non-Toxic”, the Activity (SH-SY5Y [5]) was “Active” and the Activity [6] was “Toxic”. The Activity (SH-SY5Y [7]) was “Active”, the Activity (BV-2 [8]) was “Active” and the Activity (BV-2 [9]) was “Active”. The Activity (BV-2 [10]) was “Active”, the Activity (BV-2 [11]) was “Active” and the Activity (Rattus norvegicus [12]) was “Active”. For the same molecule, the Activity (Rattus norvegicus [13]) was 40.28% and the Activity (Rattus norvegicus [14]) was “Active”.

Source: ChEMBL document CHEMBL3853310, “Daphnane Diterpenes from Daphne genkwa Activate Nurr1 and Have a Neuroprotective Effect in an Animal Model of Parkinson's Disease” (J Nat Prod, 2016)
